Laboratory results as given in ChEMBL document CHEMBL1158120, “Cytotoxic oxygenated triterpenoid saponins from Symplocos chinensis” (J Nat Prod, 2006).

How the values were obtained:
Type in all cases: functional, cell-based
HCT-8 = assay: Cytotoxicity against human HCT8 cells by MTT assay
How it was run: (§1)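 MTT read-out of tumour-cell viability. IC50 values in µM are reported as means of three independent experiments.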

Bel-7402 = assay: Cytotoxicity against human Bel-7402 cells by MTT assay; how it was run: as §1
BGC-823 = assay: Cytotoxicity against human BGC-823 cells by MTT assay; how it was run: as §1
A549 = assay: Cytotoxicity against human A549 cells by MTT assay; how it was run: as §1
A2780 = assay: Cytotoxicity against human A2780 cells by MTT assay; how it was run: as §1

Row | SMILES | IC50 (HCT-8) [nM] | IC50 (Bel-7402) [nM] | IC50 (BGC-823) [µM] | IC50 (A549) [µM] | IC50 (A2780) [µM]
1 | CC(=O)O[C@@H]1[C@@H](O[C@@H]2O[C@H](CO)[C@@H](O)[C@H](O)[C@H]2O)[C@H](O[C@H]2CC[C@]3(C)[C@H]4CC=C5[C@@H]6CC(C)(C)[C@@H](OC(=O)/C=C(\C)CCC=C(C)C)[C@H](OC(=O)C(C)C)[C@]6(CO)[C@H](O)[C@H](O)[C@@]5(C)[C@]4(C)CC[C@H]3C2(C)C)O[C@H](C(=O)O)[C@H]1O[C@@H]1O[C@@H](CO)[C@H](O)[C@H]1O [SYMPLOCOSOSIDE M] | 2700 | 3800 | > 10 | > 10 | 2.3
2 | CC(=O)O[C@@H]1[C@@H](O[C@@H]2O[C@H](CO)[C@@H](O)[C@H](O)[C@H]2O)[C@H](O[C@H]2CC[C@]3(C)[C@H]4CC=C5[C@@H]6CC(C)(C)[C@@H](OC(=O)/C=C(/C)CCC=C(C)C)[C@H](OC(=O)C(C)C)[C@]6(CO)[C@H](O)[C@H](O)[C@@]5(C)[C@]4(C)CC[C@H]3C2(C)C)O[C@H](C(=O)O)[C@H]1O[C@@H]1O[C@@H](CO)[C@H](O)[C@H]1O [SYMPLOCOSOSIDE L] | 1700 | 2700 | > 10 | > 10 | 2.4
3 | CC(C)=CCC/C(C)=C\C(=O)O[C@H]1CC(C)(C)C[C@H]2C3=CC[C@@H]4[C@@]5(C)CC[C@H](O)C(C)(C)[C@@H]5CC[C@@]4(C)[C@]3(C)[C@@H](O)[C@@H](O)[C@@]12CO | > 10000 | > 10000 | > 10 | > 10 | > 10
4 | CCC(C)C(=O)O[C@H]1[C@H](OC(=O)/C=C(/C)CCC=C(C)C)C(C)(C)C[C@H]2C3=CC[C@@H]4[C@@]5(C)CC[C@H](O[C@@H]6O[C@H](C(=O)OC)[C@@H](O[C@@H]7O[C@@H](CO)[C@H](O)[C@H]7O)[C@H](OC(C)=O)[C@H]6O[C@@H]6O[C@H](CO)[C@@H](O)[C@H](O)[C@H]6O)C(C)(C)[C@@H]5CC[C@@]4(C)[C@]3(C)[C@@H](O)[C@@H](O)[C@]21CO (stereo not given in full) [SYMPLOCOSOSIDE I] | 1700 | 2700 | > 10 | > 10 | 3.2
5 | CCC(C)C(=O)O[C@H]1[C@H](OC(=O)/C=C/c2ccccc2)C(C)(C)C[C@H]2C3=CC[C@@H]4[C@@]5(C)CC[C@H](O[C@@H]6O[C@H](C(=O)O)[C@@H](O)[C@H](O)[C@H]6O[C@@H]6O[C@H](CO)[C@@H](O)[C@H](O)[C@H]6O)C(C)(C)[C@@H]5CC[C@@]4(C)[C@]3(C)[C@@H](O)[C@@H](O)[C@]21CO (stereo not given in full) [SYMPLOCOSOSIDE N] | 1800 | 1700 | > 10 | > 10 | 3.2
